Measurements published in ChEMBL document CHEMBL4145619, “Computer-Assisted Discovery of Retinoid X Receptor Modulating Natural Products and Isofunctional Mimetics” (J Med Chem, 2018).
The source made the active and inactive calls. No cut-off for these calls is given here.

How the values were obtained:
Type in all cases: cell-based
[1] = system: HepG2; assay: Cytotoxicity against human HepG2 cells assessed as reduction in cell viability up to 100 uM after 48 hrs by WST1 assay; conditions: hepg2, 48 h
[2] = molecular target: T1, Peroxisome proliferator-activated receptor gamma (Homo sapiens) (UniProt P37231); assay: Transactivation of human Gal4-fused PPARgamma LBD expressed in HEK293T cells at 30 uM after 12 to 14 hrs by dual-glo luciferase assay
T1 sequence (whole entry): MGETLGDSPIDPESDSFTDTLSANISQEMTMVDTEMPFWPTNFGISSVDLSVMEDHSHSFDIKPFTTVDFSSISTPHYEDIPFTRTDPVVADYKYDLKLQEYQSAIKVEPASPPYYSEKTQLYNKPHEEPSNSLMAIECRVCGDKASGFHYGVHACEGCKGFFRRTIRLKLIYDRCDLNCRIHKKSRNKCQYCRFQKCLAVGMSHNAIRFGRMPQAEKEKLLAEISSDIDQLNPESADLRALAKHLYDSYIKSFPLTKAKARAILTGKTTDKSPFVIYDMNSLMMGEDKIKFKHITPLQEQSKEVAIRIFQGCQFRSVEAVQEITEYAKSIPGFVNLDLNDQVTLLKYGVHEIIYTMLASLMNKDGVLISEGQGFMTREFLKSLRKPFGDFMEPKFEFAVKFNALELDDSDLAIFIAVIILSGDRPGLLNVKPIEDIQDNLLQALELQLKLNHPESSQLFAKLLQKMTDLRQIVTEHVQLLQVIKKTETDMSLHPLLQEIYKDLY
Method in brief: (§1)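 Single-concentration selectivity profiling in Gal4-hybrid reporter gene assays in HEK293T cells. Each nuclear receptor construct (RAR, PPAR, LXR, FXR, CAR, VDR, PXR, RXR) was tested at 30 μM.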

[3] = molecular target: T2, Retinoic acid receptor RXR-gamma (Homo sapiens) (UniProt P48443); assay: Transactivation of human Gal4-fused RXRgamma LBD expressed in HEK293T cells after 12 to 14 hrs by dual-glo luciferase assay relative to bexarotene
T2 sequence (whole entry): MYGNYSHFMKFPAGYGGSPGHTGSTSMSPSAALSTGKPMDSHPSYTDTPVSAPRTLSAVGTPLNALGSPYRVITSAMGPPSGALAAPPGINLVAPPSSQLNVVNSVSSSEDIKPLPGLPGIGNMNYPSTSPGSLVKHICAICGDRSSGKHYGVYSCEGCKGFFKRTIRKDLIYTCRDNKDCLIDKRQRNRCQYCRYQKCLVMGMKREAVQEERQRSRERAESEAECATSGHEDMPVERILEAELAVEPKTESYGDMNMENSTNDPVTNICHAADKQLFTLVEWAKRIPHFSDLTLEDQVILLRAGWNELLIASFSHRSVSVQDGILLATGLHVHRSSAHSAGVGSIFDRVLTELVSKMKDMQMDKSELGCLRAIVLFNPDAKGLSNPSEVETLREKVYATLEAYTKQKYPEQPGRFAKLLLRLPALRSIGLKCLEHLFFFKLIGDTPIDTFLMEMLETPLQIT

[4] = molecular target: T3, Retinoic acid receptor RXR-alpha (Homo sapiens) (UniProt P19793); assay: Transactivation of human Gal4-fused RXRalpha LBD expressed in HEK293T cells after 12 to 14 hrs by dual-glo luciferase assay relative to bexarotene
T3 sequence (whole entry): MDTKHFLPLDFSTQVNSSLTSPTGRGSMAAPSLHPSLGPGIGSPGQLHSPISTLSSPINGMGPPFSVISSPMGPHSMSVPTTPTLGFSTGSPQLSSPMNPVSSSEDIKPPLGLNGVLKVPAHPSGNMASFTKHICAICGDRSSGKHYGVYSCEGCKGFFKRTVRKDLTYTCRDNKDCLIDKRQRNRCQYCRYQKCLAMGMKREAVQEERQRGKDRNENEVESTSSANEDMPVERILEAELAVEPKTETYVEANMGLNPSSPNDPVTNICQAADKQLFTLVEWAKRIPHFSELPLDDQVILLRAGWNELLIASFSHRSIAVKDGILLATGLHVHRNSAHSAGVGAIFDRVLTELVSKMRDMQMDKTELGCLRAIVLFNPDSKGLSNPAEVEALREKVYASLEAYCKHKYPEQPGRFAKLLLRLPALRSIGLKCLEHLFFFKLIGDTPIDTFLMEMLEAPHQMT

[5] = molecular target: T4, Retinoic acid receptor gamma (Homo sapiens) (UniProt P13631); assay: Transactivation of human Gal4-fused RARgamma LBD expressed in HEK293T cells at 30 uM after 12 to 14 hrs by dual-glo luciferase assay; method in brief: as §1
T4 sequence (whole entry): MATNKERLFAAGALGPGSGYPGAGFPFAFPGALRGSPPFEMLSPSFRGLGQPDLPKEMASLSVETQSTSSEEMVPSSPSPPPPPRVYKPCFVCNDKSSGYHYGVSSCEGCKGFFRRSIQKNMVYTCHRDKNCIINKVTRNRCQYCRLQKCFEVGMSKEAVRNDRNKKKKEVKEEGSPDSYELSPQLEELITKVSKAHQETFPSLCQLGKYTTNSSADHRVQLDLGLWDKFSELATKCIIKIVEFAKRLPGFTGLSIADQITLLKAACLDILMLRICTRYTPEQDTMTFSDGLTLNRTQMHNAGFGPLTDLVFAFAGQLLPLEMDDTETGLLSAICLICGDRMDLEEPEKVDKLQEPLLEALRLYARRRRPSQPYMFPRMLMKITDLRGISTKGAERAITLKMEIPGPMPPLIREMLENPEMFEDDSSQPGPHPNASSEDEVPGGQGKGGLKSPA

[6] = molecular target: Retinoid X receptor (Homo sapiens) (UniProt P28702+P48443+P19793); assay: Transactivation of RXR in human HepG2 cells assessed as induction of ABCA1 mRNA expression at 30 uM after 8 hrs by qRT-PCR analysis
Method in brief: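 HepG2 cells were treated and ABCA1 or ApoE mRNA levels measured. Results are given as mean fold induction versus 0.1% DMSO vehicle ± SEM, n = 3. Significance was set at p < 0.05, 0.01 or 0.001.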

[7] = molecular target: T5, Peroxisome proliferator-activated receptor delta (Homo sapiens) (UniProt Q03181); assay: Transactivation of human Gal4-fused PPARdelta LBD expressed in HEK293T cells at 30 uM after 12 to 14 hrs by dual-glo luciferase assay; method in brief: as §1
T5 sequence (whole entry): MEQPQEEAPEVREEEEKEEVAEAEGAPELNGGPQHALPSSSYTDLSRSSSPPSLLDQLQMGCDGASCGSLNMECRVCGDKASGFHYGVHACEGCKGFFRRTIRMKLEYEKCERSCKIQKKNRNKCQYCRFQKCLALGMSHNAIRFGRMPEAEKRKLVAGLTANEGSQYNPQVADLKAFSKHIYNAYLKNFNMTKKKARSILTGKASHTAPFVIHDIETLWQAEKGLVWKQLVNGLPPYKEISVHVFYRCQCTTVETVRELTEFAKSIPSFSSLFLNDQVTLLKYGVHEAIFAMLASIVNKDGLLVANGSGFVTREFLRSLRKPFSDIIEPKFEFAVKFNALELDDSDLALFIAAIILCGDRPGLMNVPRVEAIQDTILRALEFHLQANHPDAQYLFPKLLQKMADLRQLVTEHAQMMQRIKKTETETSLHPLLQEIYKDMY

Sequence of Retinoid X receptor (Homo sapiens) (P28702 whole entry, looked up, one chain of several): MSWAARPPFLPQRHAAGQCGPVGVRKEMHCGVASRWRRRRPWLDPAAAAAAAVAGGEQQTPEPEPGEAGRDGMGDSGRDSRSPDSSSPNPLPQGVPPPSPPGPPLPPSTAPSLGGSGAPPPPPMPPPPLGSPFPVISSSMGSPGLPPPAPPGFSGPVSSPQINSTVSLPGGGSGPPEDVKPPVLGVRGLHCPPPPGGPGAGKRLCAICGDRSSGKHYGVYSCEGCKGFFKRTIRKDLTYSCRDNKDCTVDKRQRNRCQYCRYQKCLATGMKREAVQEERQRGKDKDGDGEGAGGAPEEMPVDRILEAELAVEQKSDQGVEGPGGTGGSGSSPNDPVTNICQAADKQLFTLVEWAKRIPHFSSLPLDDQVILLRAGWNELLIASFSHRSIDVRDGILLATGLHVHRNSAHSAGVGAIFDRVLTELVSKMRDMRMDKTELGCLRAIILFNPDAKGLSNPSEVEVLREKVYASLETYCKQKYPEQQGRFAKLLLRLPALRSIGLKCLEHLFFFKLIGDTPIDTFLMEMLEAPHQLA

Compound: CC1=C2[C@H](/C=C(\C)C(=O)O)CC[C@@H](C)[C@H]2CC1 [VALERENIC ACID]
- Activity [1]: Non-Toxic
- Activity [2]: inactive
- fold change (FC) [3]: 4
- fold change (FC) [4]: 9
- Activity [5]: inactive
- Activity [6]: Active
- Activity [7]: inactive
